Laboratory results reported in ChEMBL document CHEMBL1287763, “Antiangiogenic properties of substituted (Z)-(±)-2-(N-benzylindol-3-ylmethylene)quinuclidin-3-ol/one analogs and their derivatives” (Bioorg Med Chem Lett, 2010).
Calls of active or inactive are those of the source. The rule behind the calls is not given here.

Columns and labels:
HUVEC [1] = test: Antiangiogenic activity against HUVEC assessed as inhibition of cell migration at 25 uM after 20 hrs by scratch assay; assay type: functional, cell-based; settings: Homo sapiens
Outline: (§1)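 Confluent HUVEC monolayers were scratched with a pipette tip and washed twice with PBS. Compound was added in HUVEC medium, and cells were incubated at 37°C for 20 h. Images were taken at 0 h (right after compound addition) and at 20 h. Migration was compared with cells not given compound.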

HUVEC [2] = test: Antiangiogenic activity against HUVEC assessed as inhibition of cell migration at 10 uM after 20 hrs by scratch assay; assay type: functional, cell-based; settings: Homo sapiens; outline: as §1
HUVEC [3] = test: Cytotoxicity against HUVEC assessed as cell viability at 10 uM after 6 hrs by crystal violet staining; assay type: cell-based; settings: human
HUVEC [4] = test: Inhibition of ECTO-NOX in HUVEC assessed as reduction of WST-1 at 10 uM […]; assay type: cell-based; settings: Homo sapiens
Outline: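 HUVECs were grown for 24 h after seeding, then treated for 20 h in duplicate with analog (0.5, 1, 5, 10 µM) or DMSO solvent. WST-1 reduction was then measured following the kit protocol, read as optical density at 450 nm.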

HUVEC [5] = test: Antiangiogenic activity against HUVEC assessed as inhibition of p70S6K1 phosphorylation at T389; assay type: functional, cell-based; settings: Homo sapiens

Row | SMILES | Activity (HUVEC [1]) | Activity (HUVEC [2]) | Activity (HUVEC [3]) | ECTO-NOX inhibition (active/not active) (HUVEC [4]) | inhibition (HUVEC [5])
1 | OC1/C(=C/c2cn(Cc3cccc(F)c3)c3ccc(Br)cc23)N2CCC1CC2 (centres undefined) | Active | Active | Non-toxic |  | 
2 | Cc1cccc(Cn2cc(/C=C3/C(O)C4CCN3CC4)c3cc(C)ccc32)c1 (centres undefined) | Active | Active | Non-toxic | inactive | 
3 | O=S(=O)(c1ccccc1)n1cc(/C=C2/C(=N/O)C3CCN2CC3)c2ccccc21 | Active | Active | Non-toxic | Active | Active
4 | Cc1ccc(S(=O)(=O)n2cc(/C=C3/C(O)C4CCN3CC4)c3ccccc32)cc1 (centres undefined) |  |  |  | inactive | 
5 | OC1/C(=C/c2cn(Cc3cccc(F)c3)c3ccccc23)N2CCC1CC2 (centres undefined) | Active | Active | Non-toxic | inactive | 
6 | O=C(Nc1ccccc1)OC1/C(=C/c2cn(S(=O)(=O)c3ccccc3)c3ccccc23)N2CCC1CC2 (centres undefined) | Active | Active |  |  | 
7 | O=[N+]([O-])c1ccc2c(c1)c(/C=C1/C(O)C3CCN1CC3)cn2Cc1ccccc1 (centres undefined) | Active | Active | Non-toxic |  | 
8 | NC(=O)N/N=C1/C(=C/c2cn(S(=O)(=O)c3ccccc3)c3ccccc23)N2CCC1CC2 | Active | Active |  | inactive | 
9 | OC1/C(=C/c2cn(Cc3ccccc3)c3ccc(Br)cc23)N2CCC1CC2 (centres undefined) | Active | Active | Non-toxic | inactive | 
